TRPC4 potent – positive allosteric modulators of TRPC4, primary screen, cell-based, mouse TRPC4beta, HEK293 mu-opioid, Fluo-4 calcium; Short transient receptor potential channel 4 (Mus musculus), Q9QUQ5; DAMGO EC20, Fluo-4 Ca2+ flux; stronger effect = higher value; B-score at 10 µM; hit rate 0.42% among 310,000; AID 2227, 2009;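 active = B-score of calcium response area above 5 SD of library B-scores, with initial fluorescence ratio within 5 SD of library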;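 note: B-score of integrated fluorescence ratio over time as area under calcium response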
Target sequence (Q9QUQ5 whole entry, looked up): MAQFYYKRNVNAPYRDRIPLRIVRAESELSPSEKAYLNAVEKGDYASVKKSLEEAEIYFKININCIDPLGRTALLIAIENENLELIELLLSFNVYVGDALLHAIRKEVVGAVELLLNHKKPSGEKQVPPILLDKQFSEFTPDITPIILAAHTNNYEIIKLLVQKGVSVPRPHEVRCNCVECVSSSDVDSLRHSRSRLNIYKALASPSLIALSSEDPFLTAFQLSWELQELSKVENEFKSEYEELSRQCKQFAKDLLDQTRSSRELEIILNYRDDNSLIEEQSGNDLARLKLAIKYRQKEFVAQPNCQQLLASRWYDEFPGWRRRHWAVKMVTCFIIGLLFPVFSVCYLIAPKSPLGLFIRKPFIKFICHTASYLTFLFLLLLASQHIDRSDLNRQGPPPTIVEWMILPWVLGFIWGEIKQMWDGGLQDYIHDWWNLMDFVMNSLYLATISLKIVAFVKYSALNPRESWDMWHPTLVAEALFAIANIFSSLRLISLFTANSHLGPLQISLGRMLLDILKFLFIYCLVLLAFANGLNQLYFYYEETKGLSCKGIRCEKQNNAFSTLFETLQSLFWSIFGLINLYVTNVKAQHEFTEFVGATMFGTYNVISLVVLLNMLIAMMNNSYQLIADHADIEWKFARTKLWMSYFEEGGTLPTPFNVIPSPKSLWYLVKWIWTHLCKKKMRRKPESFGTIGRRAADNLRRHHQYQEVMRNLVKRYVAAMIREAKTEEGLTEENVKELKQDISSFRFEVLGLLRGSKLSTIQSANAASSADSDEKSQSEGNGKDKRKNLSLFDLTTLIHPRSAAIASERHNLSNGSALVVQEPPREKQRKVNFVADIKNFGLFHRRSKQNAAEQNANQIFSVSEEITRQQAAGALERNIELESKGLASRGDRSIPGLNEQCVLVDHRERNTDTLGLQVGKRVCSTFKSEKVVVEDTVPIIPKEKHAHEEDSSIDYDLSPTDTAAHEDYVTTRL
TRPC6 inh – mouse TRPC6 channel inhibitors, primary screen, cell-based, HEK293, membrane potential dye; hit rate 1.1% among 310,000; B-score at 10 µM; ACh-evoked depolarization; stronger effect = lower value; Short transient receptor potential channel 6 (Mus musculus), Q61143; AID 2553, 2010;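 active = B-score under library mean minus 3 SD, initial fluorescence not abnormally high, positive integrated signal ratio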;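 note: B-score derived from integrated fluorescence ratio over the kinetic read; more negative B-score means stronger inhibition of depolarization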
TRPC4 inh – inhibitors of mouse TRPC4 channel, primary screen, Fluo4 calcium, HEK293 TRPC4beta/mu-opioid cells; hit rate 0.39% among 300,000; B-score at 10 µM; DAMGO-evoked Fluo4 calcium flux; stronger effect = lower value; AID 2247, 2010;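 active = B-score over 3 SD under the library average, no early fluorescence shift, positive overall ratio signal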
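Assay system – HEK293 line stably carrying TRPC4beta and mu-opioid receptor · Doses – single dose · Detection – Fluo4 calcium-dye fluorescence, kinetic read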
TRPC6 activator – mouse TRPC6 channel activators, primary screen, cell-based, HEK293, membrane potential dye; HEK293-TRPC6 membrane potential dye fluorescence; stronger effect = higher value; AID 2550, 2010; Short transient receptor potential channel 6 (Mus musculus), Q61143; hit rate 0.13% among 310,000; B-score at 10 µM;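 active = B-score of the integrated fluorescence ratio above library mean plus 3 SD, and starting fluorescence ratio within library mean plus 5 SD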;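 note: higher score means more depolarization so channel activation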
TRPC4 act – activators of mouse TRPC4 channel, primary screen, Fluo4 calcium, HEK293 TRPC4beta/mu-opioid cells. Short transient receptor potential channel 4 (Mus musculus), Q9QUQ5. Fluo4 calcium fluorescence; stronger effect = higher value. B-score at 10 µM. hit rate 0.49% among 310,000;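 active = B-score above 5 SD of library B-scores, and initial fluorescence ratio not above library mean plus 5 SD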;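 note: positive B-score marks a calcium rise read as TRPC4 activation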
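System: HEK293 cells stably co-expressing mouse TRPC4beta and mu-opioid receptor; Schedule: Fluo4 dye loading 45 min at room temperature, 110 s recording; Detection: Fluo4 fluorescence, kinetic; Evaluation: B-scored integrated calcium fluorescence ratio; Controls: buffer (low) and maximal DAMGO (high).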
TRPC4 sel inh 2 – mouse TRPC4 off-target activity of TRPC6 inhibitors, second screen | HEK293 TRPC4/MOR, membrane potential dye fluorescence; channel activated by saturating DAMGO dose | inhibition, % at 10 µM | AID 2776 | hit rate 42% among 920 | shares compounds with TRPC6 inh;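 active = compounds whose fluorescence signal differed from control wells by over 3 SD, either direction, in both duplicate plates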
TRPC4 spec – mouse TRPC4 modulation by TRPC6 hits, confirmation, selectivity assay for TRPC6 inhibitor project, cell-based, HEK293 TRPC4/mu-opioid, membrane potential dye; shares compounds with TRPC6 inh; activity change, negative = inhibition, % at 10 µM; membrane potential fluorescence; hit rate 61% among 920;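 active = rise or fall in signal beyond 3 SD of buffer-only wells in both replicate plates, either sign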;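 note: integrated kinetic ratio of fluorescence range over baseline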
HEK293 MPD ctr 2-1 – nonspecific membrane potential effects, parental HEK293, confirmation, counter-screen for TRPC6 inhibitor project, cell-based, second counter screen. shares compounds with TRPC6 inh. parental HEK293 membrane potential dye fluorescence; maximal acetylcholine challenge after compound addition. signal change vs control, % at 10 µM. hit rate 31% among 920. AID 2779, 2010;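 active = membrane potential signal moving either way by over 3 SD of the maximum-effect control, in both duplicate plates, meaning non-specific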
HEK293 MPD ctr-1 – membrane potential modulation in parental HEK293, confirmation, counter-screen for TRPC6 inhibitor project, cell-based | shares compounds with TRPC6 inh | parental HEK293 membrane potential dye fluorescence | membrane potential signal change, % at 10 µM | hit rate 60% among 920;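 active = membrane potential signal shifting up or down by more than 3 SD of buffer-only wells, on both duplicate plates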
HEK293 MPD ctr-2 – parental HEK293 membrane potential modulation, confirmation, counter-screen for TRPC6 modulator project, cell-based; membrane potential signal change, % at 10 µM; AID 488924, 2010; hit rate 51% among 2,400; membrane potential dye fluorescence; shares compounds with TRPC6 inh;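 active = membrane potential signal moves up or down beyond 5 SD from buffer-only wells, on both duplicate plates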
HEK293 MPD ctr 2-2 – second counter-screen for TRPC6 modulators: effect in parental HEK293 cells. shares compounds with TRPC6 inh. membrane potential dye fluorescence; after compound, maximal acetylcholine stimulation. inhibition, % at 10 µM. hit rate 14% among 2,400. AID 488926;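 active = membrane potential signal drops by more than 5 SD from the mean control signal, in both duplicate plates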;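 note: plate controls were acetylcholine ECmax control wells for no effect and buffer only wells for full effect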
TRPC4/MOR mod – TRPC4 modulation by TRPC6 hit compounds, confirmation, selectivity assay for TRPC6 modulator project, cell-based, HEK293 TRPC4/mu-opioid, membrane potential dye, mouse. shares compounds with TRPC6 inh. membrane potential fluorescence. percent change from control (negative = decrease, positive = increase), % at 10 µM. hit rate 69% among 2,400. AID 488927, 2010;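 active = membrane potential signal moved up or down beyond 5 SD of buffer control wells, in both duplicate plates, actives on both sides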;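 note: plate controls were assay buffer wells for no effect and DAMGO maximal-effect wells for full effect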
TRPC4/MOR inh 2 – second check of whether TRPC6 modulators also affect mouse TRPC4 | hit rate 55% among 2,400 | inhibition, % at 10 µM | HEK293 TRPC4/mu-opioid, membrane potential dye fluorescence; stimulated with maximal-effect DAMGO | shares compounds with TRPC6 inh;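 active = drop in membrane potential signal beyond 5 SD of the control wells in both duplicate plates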;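 note: TRPC4 counter screen for TRPC6 hits run under conditions tuned for TRPC6 not TRPC4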
TRPC6 inh conf – mouse TRPC6 channel inhibitors, confirmation, HEK293 cells, membrane potential dye, duplicate; inhibition, % at 10 µM; shares compounds with TRPC6 inh; AID 488960, 2010; hit rate 43% among 3,300; ACh-evoked depolarization;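 active = fluorescence ratio falls more than 5 SD below the full-stimulation control mean, in both duplicate runs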;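 note: integrated fluorescence ratio of peak minus minimum over baseline after agonist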
TRPC6 act confirm – mouse TRPC6 channel activators, confirmation, HEK293 cells, membrane potential dye, duplicate | activation, % at 10 µM | HEK293-TRPC6 membrane potential dye fluorescence, FDSS | hit rate 11% among 2,800 | shares compounds with TRPC6 inh | AID 488961, 2010;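 active = ratio signal rise beyond 5 SD above unstimulated control wells' mean, seen in both duplicate runs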;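 note: plate controls were buffer EC0 wells for no effect and acetylcholine ECmax response for full effect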
Active calls of the source: *; i = inactive; / = no result shown. The list is not random: actives were taken first. Their share in the collection is about 2.3%.

SMILES | TRPC4 potent | TRPC6 inh | TRPC4 inh | TRPC6 activator | TRPC4 act | TRPC4 sel inh 2 | TRPC4 spec | HEK293 MPD ctr 2-1 | HEK293 MPD ctr-1 | HEK293 MPD ctr-2 | HEK293 MPD ctr 2-2 | TRPC4/MOR mod | TRPC4/MOR inh 2 | TRPC6 inh conf | TRPC6 act confirm
CC1(C)CC(=O)C=C(c2cccs2)C1 | i | i | i | i | i | / | / | / | / | / | / | / | / | / | /
Cc1cc(C[n+]2ncsc2N)c2ncccc2c1 | i | i | i | i | i | / | / | / | / | / | / | / | / | / | /
COc1ccc(CN(C(=O)/C=C/c2ccco2)C2CCS(=O)(=O)C2)cc1OC (stereo not drawn) | i | i | i | i | i | / | / | / | / | / | / | / | / | / | /
COC(=O)c1cc2c(=O)n3ccccc3nc2n(Cc2cccnc2)c1=N | i | -7.8* | i | i | i | 75%* | -33%* | i | -520%* | / | / | / | / | i | i
CN1C(=O)C2(OCC(CO)([N+](=O)[O-])CO2)c2ccccc21 (stereo not drawn) | i | i | i | i | i | / | / | / | / | / | / | / | / | / | /
Cc1ccc(C)c(OCCCCN2CCNCC2)c1C | 15* | -5.6* | i | i | i | / | / | / | / | i | i | i | 50%* | 53%* | /
N=c1oc2ccccc2cc1C(=O)NC1CCCCCC1 | i | i | i | i | i | / | / | / | / | / | / | / | / | / | /
Cc1ccc(S(=O)(=O)N2CCN(C(=O)c3cccc(F)c3)CC2)cc1 | i | -6.1* | i | i | i | / | / | / | / | i | i | i | i | 70%* | /
COc1ccc(OC)c2c(C)cc(N3CCCN(C)CC3)nc12 | i | -11* | i | i | i | / | / | / | / | -246%* | 74%* | -40%* | 69%* | 68%* | i
CC(C)CN(C(=O)CC1CCCC1)c1c(N)n(Cc2ccccc2)c(=O)[nH]c1=O | i | i | i | i | i | / | / | / | / | / | / | / | / | / | /
Cc1cc(OCC(=O)N2CCCC2)ccc1Cl | i | i | i | i | i | / | / | / | / | / | / | / | / | / | /
CCCN1C(=O)/C(=C/c2ccc(N3CCCC3)c(C)c2)NC1=S | i | i | i | 63* | 58* | / | / | / | / | 670%* | i | 226%* | i | i | 136%*
CC(=O)c1cccc(NC(=O)NC2CC3CCCC(C2)N3CC(C)C)c1 (stereo not drawn) | i | -8.8* | i | 17* | i | / | / | / | / | i | i | i | i | 46%* | 110%*
CCCn1nc([N+](=O)[O-])c(C(C#N)c2nc3ccccc3o2)c(Cl)c1=O (stereo not drawn) | i | -7.9* | -5* | i | i | / | / | / | / | -217%* | i | -46%* | 81%* | 68%* | i
CC(=O)N1CCc2ccc(S(=O)(=O)N3CCN(C)CC3)cc21 | i | -5.1* | i | i | i | / | / | / | / | 123%* | i | 40%* | i | i | /
OCCN(CC#CC(O)(c1ccccc1)c1ccccc1)CCO | i | i | i | i | i | / | / | / | / | / | / | / | / | / | /
COc1ccc(S(=O)(=O)N(C)C)cc1NC(=O)Cc1cccs1 | i | i | i | i | i | / | / | / | / | / | / | / | / | / | /
CN1CCN(c2ccccc2NC(=O)c2ccc(N3CCCCC3)c([N+](=O)[O-])c2)CC1 | i | -6.2* | i | i | i | / | / | / | / | -121%* | i | -31%* | 76%* | 44%* | i
COc1ccc(C(CCN2CCCC(C)C2)c2c(OC)cc(OC)c3c(-c4ccccc4)cc(=O)oc23)cc1 (stereo not drawn) | i | i | i | i | i | / | / | / | / | / | / | / | / | / | /
CSCc1cc(N(C)c2ccccc2)nc(-c2ccccn2)n1 | i | -7.2* | i | i | i | i | i | i | i | / | / | / | / | i | i
Cc1cccc(-c2nc(CN3CCCC(C(=O)NC4CCC(C)CC4)C3)c(C)o2)c1 (stereo not drawn) | i | -6.5* | i | i | i | / | / | / | / | 182%* | i | 33%* | 46%* | i | /
O=C(c1cccs1)N1CCC(c2nc3c(nnn3Cc3ccccc3Cl)c(=O)[nH]2)CC1 | i | i | i | i | i | / | / | / | / | / | / | / | / | / | /
CCN(CC)S(=O)(=O)c1cccc(C(=O)Nc2cccc(C)c2)c1 | i | -5.1* | i | i | i | / | / | / | / | i | i | 8.0%* | i | i | i
CCOC(=O)c1sc2ncnc(N3CCN(C)CC3)c2c1C | i | -5.5* | i | i | i | / | / | / | / | -118%* | i | -20%* | 34%* | i | i

Bioassay records as filed in PubChem BioAssay.
